Assay results taken from ChEMBL document CHEMBL1127802, “Selective inhibitors of monoamine oxidase. 2. Arylamide SAR” (J Med Chem, 1994).
Blank lines part the entries; values can stand above or below the compound they belong to.

Tests used:
[1] = biological target: T1, MAO B (monoamine oxidase B) (Rattus norvegicus, UniProt P19643); assay: (§1) Inhibitory activity against monoamine oxidase B (MAO B) from rat brain using a radiometric procedure with [14C]phenylethylamine at 1 uM; conditions: rat brain monoamine oxidase B preparation, probe [14C]phenylethylamine
T1 sequence (P19643 whole entry): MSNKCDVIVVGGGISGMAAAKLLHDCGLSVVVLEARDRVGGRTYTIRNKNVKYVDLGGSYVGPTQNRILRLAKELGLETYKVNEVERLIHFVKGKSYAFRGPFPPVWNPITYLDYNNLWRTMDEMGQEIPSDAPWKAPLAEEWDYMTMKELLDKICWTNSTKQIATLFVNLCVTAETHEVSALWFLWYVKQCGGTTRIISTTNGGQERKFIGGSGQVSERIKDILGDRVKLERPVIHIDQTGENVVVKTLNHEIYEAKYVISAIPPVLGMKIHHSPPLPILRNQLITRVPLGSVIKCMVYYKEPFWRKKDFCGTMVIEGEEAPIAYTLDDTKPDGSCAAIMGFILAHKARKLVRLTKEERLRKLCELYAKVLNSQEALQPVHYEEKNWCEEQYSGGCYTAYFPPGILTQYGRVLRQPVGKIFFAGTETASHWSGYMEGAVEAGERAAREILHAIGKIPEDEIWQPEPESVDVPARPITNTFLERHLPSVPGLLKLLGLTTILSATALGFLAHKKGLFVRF
Method in brief: (§2)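 Rat brain mitochondrial MAO extract was preincubated ± inhibitor for 15 min at 37 °C in 50 mM potassium phosphate, pH 7.4. […] Pargyline (2 mM) defined blanks. Acid stop, ethyl acetate/toluene extraction and scintillation counting followed. Triplicate means gave % inhibition, and IC50 was extrapolated from % inhibition vs log concentration plots.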

[2] = biological target: T2, Amine oxidase [flavin-containing] A (Rattus norvegicus, UniProt P21396); assay: Inhibitory activity against monoamine oxidase A (MAO A) from rat brain using a radiometric procedure with [3H]5-HT
T2 sequence (P21396 whole entry): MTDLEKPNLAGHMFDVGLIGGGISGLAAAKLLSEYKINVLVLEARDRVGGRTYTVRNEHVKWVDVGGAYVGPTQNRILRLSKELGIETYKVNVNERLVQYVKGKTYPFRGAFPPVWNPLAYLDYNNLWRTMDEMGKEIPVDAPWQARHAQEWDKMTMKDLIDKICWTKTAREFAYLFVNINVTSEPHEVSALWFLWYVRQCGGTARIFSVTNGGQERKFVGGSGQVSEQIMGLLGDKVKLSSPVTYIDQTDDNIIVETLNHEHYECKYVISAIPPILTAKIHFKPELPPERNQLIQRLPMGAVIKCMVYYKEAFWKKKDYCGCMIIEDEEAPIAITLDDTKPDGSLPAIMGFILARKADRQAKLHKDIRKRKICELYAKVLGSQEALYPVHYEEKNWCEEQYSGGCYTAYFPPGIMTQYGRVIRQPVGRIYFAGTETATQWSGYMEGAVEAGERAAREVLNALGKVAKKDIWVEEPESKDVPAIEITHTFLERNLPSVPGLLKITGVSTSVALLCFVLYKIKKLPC
Method in brief: (§3)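 Rat brain mitochondrial MAO extract was preincubated with or without inhibitor for 15 min at 37 °C in 50 mM potassium phosphate, pH 7.4. […] Blanks contained 2 mM pargyline. Reactions were stopped with HCl, products extracted into ethyl acetate/toluene and counted by scintillation. Triplicates were averaged as % inhibition, and IC50 was taken from % inhibition vs log concentration.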

[3] = biological target: T1, MAO B (monoamine oxidase B); assay: (§4) Inhibitory activity against monoamine oxidase B (MAO B) from rat brain using a radiometric procedure with [14C]phenylethylamine at 10 uM; conditions: rat brain monoamine oxidase B preparation, probe [14C]phenylethylamine; method in brief: as §2
[4] = biological target: T3, MAO A (monoamine oxidase A) (Rattus norvegicus, UniProt P21396); assay: (§5) Inhibitory activity against monoamine oxidase A (MAO A) from rat brain using a radiometric procedure with [3H]5-HT at 10 uM; conditions: rat brain monoamine oxidase A preparation, probe [3H]5-HT; method in brief: as §3
T3 sequence (P21396 whole entry): T2 sequence (P21396 whole entry)

[5] = biological target: T3, MAO A (monoamine oxidase A); assay: (§6) Inhibitory activity against monoamine oxidase A (MAO A) from rat brain using a radiometric procedure with [3H]5-HT at 1 uM; conditions: rat brain monoamine oxidase A preparation, probe [3H]5-HT; method in brief: as §3
[6] = biological target: T1, MAO B (monoamine oxidase B); assay: Inhibitory activity against monoamine oxidase B (MAO B) from rat brain using a radiometric procedure with [14C]- phenethylamine at 1 uM; conditions: rat brain monoamine oxidase B preparation, probe [14C]-phenethylamine; method in brief: as §2
[7] = biological target: T3, MAO A (monoamine oxidase A); assay: Inhibitory activity against monoamine oxidase A (MAO A) from rat brain using a radiometric procedure with [3H]- serotonin at 1 uM; conditions: rat brain monoamine oxidase A preparation, probe [3H]-serotonin; method in brief: as §3
[8] = biological target: T2, Amine oxidase [flavin-containing] A; assay: Inhibitory activity against monoamine oxidase A (MAO A) from rat brain using a radiometric procedure with [3H]- serotonin.; method in brief: as §3
[9] = biological target: T1, MAO B (monoamine oxidase B); assay: Inhibitory activity against monoamine oxidase B (MAO B) from rat brain using a radiometric procedure with [14C]- phenethylamine atb 10 uM; conditions: rat brain monoamine oxidase B preparation, probe [14C]-phenethylamine
Method in brief: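 Rat brain mitochondrial MAO extract preincubated ± inhibitor 15 min at 37 °C in 50 mM potassium phosphate pH 7.4. […] Blanks contained 2 mM pargyline. Stopped with HCl, products extracted into ethyl acetate/toluene, scintillation counted. Triplicates. IC50 from mean % inhibition vs log concentration plot.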

[10] = biological target: T4, Amine oxidase [flavin-containing] B (Rattus norvegicus, UniProt P19643); assay: as §4; method in brief: as §2
T4 sequence (P19643 whole entry): T1 sequence (P19643 whole entry)

[11] = biological target: T2, Amine oxidase [flavin-containing] A; assay: as §5; method in brief: as §3
[12] = biological target: T3, MAO A (monoamine oxidase A); assay: Inhibitory activity against monoamine oxidase A (MAO A) from rat brain using a radiometric procedure with [3H]- serotonin at 10 uM; conditions: rat brain monoamine oxidase A preparation, probe [3H]-serotonin; method in brief: as §3
[13] = biological target: T1, MAO B (monoamine oxidase B); assay: Inhibitory activity against monoamine oxidase B (MAO B) from rat brain using a radiometric procedure with [14C]phenylethylamine at 0.1 uM; conditions: rat brain monoamine oxidase B preparation, probe [14C]phenylethylamine; method in brief: as §2
[14] = biological target: T3, MAO A (monoamine oxidase A); assay: Inhibitory activity against monoamine oxidase A (MAO A) from rat brain using a radiometric procedure with [3H]- serotonin at 0.1 uM; conditions: rat brain monoamine oxidase A preparation, probe [3H]-serotonin; method in brief: as §3
[15] = biological target: T1, MAO B (monoamine oxidase B); assay: Inhibitory activity against monoamine oxidase B (MAO B) from rat brain using a radiometric procedure with [14C]- phenethylamine at 0.1 uM; conditions: rat brain monoamine oxidase B preparation, probe [14C]-phenethylamine; method in brief: as §2
[16] = biological target: T4, Amine oxidase [flavin-containing] B; assay: as §1; method in brief: as §2
[17] = biological target: T2, Amine oxidase [flavin-containing] A; assay: as §6; method in brief: as §3

SMILES: CC(=O)Nc1nc2cc(C)c(C)cc2[nH]1
- inhibition at 10 uM [3]: 18%
- inhibition [4]: 50%

SMILES: CC(=O)Nc1ccc2c(c1)CCC2
- inhibition at 1 µM [1]: 37%
- inhibition [5]: 13%

SMILES: CC(=O)Nc1ccc2c(cnn2C(C)=O)c1
- inhibition at 1 µM [6]: 27%
- inhibition at 1 µM [7]: 4%

SMILES: CC(=O)Nc1ccc2c(c1)[nH]c1ccccc12
- IC50 [8]: 43 nM
- inhibition at 10 uM [9]: 38%

SMILES: CC(=O)Nc1ccc2c(c1)[nH]c1ccc(Br)cc12
- inhibition [5]: 61%

SMILES: NC(=O)Nc1ccc2c(c1)[nH]c1ccccc12
- inhibition at 1 µM [1]: 26%
- inhibition [5]: 74%

SMILES: CC(=O)Nc1nc2ccccc2[nH]1
- inhibition at 10 uM [3]: -2%
- inhibition [4]: 8%

SMILES: CC(=O)NCc1ccc2c(c1)c1ccccc1n2C
- inhibition at 1 µM [1]: 30%
- inhibition [5]: 16%

SMILES: CC(=O)Nc1ccc2c(c1)COCO2
- inhibition at 10 uM [3]: 22%
- inhibition [4]: 42%

SMILES: CC(=O)Nc1nc2cc(C)c(C)cc2s1
- inhibition at 10 uM [3]: 38%
- inhibition [4]: 54%

SMILES: CC(=O)Nc1ccc2c3c([nH]c2c1)CCC(C)(C=O)C3 (stereo not given)
- inhibition at 1 µM [6]: 11%
- inhibition at 1 µM [7]: 0%

SMILES: CC(=O)Nc1ccc(Oc2ccc(CS(C)(=O)=O)cc2)cc1
- inhibition at 1 µM [1]: 25%
- inhibition [5]: 31%

SMILES: CC(=O)Nc1ccc2c(c1)S(=O)(=O)c1cc(NC(C)=O)ccc1N2C
- inhibition [16]: 7%
- inhibition [17]: 2%

Other lines, results leading:

- inhibition at 1 µM [1]: -1%
- IC50 [2]: 60 nM
SMILES: CC(=O)Nc1ccc2c(c1)S(=O)(=O)c1ccccc1C2=O

- IC50 [2]: 1300 nM
SMILES: CC(=O)Nc1ccc2c(c1)C(=O)c1cc([N+](=O)[O-])ccc1-2

- IC50 [2]: 700 nM
SMILES: CC(=O)Nc1ccc2c(c1)S(=O)(=O)c1ccc(C)cc1C2=O

- inhibition [10]: 22%
- inhibition [11]: 74%
SMILES: CC(=O)Nc1ccc2c(c1)S(=O)(=O)c1ccccc1N2

- inhibition at 10 µM [12]: 44%
SMILES: CC(=O)Nc1cccc(Nc2ccccc2)c1

- inhibition at 10 uM [3]: 3%
- inhibition [4]: 18%
SMILES: O=CN(C=O)c1ccc2c(c1)S(=O)(=O)c1ccccc1C2=O

- inhibition at 0.1 µM [13]: 0%
- IC50 [2]: 14 nM
SMILES: CC(=O)Nc1ccc2c(c1)S(=O)(=O)c1ccccc1O2

- IC50 [2]: 30 nM
SMILES: CC(=O)Nc1ccc2c3ccccc3n(C)c2c1

- inhibition at 1 µM [1]: 13%
- IC50 [2]: 260 nM
SMILES: CC(=O)Nc1ccc2c(c1)-c1ccccc1S2(=O)=O

- inhibition at 10 uM [3]: 13%
- inhibition [4]: 22%
SMILES: NC(=O)Nc1ccccc1-c1ccccc1

- IC50 [2]: 1000 nM
SMILES: O=CNc1ccc2c(c1)-c1ccccc1S2(=O)=O

- inhibition at 1 µM [1]: 39%
- IC50 [2]: 120 nM
SMILES: CC(=O)Nc1ccc2c(c1)C(=O)c1ccccc1S2(=O)=O

- inhibition at 1 µM [7]: 12%
SMILES: CC(=O)Nc1cccc2c1C(=O)c1ccccc1C2=O

- inhibition [5]: 34%
SMILES: CNc1ccc2c(c1)-c1ccccc1S2(=O)=O

- inhibition at 0.1 uM [14]: 10%
- inhibition at 0.1 µM [15]: 23%
SMILES: CC(=O)Nc1ccc2oc(=O)c3ccccc3c2c1

- inhibition at 1 µM [1]: 20%
- inhibition [5]: 7%
SMILES: CC(=O)NC(C)c1ccc2c(c1)[nH]c1ccccc12 (stereo not given)
